Measured values taken from paper PMC6939458 (Cancer cell, 2019).
Where “and” joins values, the source holds several entries; their conditions need not be identical. Equal entries are not always repeated. Each block holds one molecule with its values, some of them ahead of it.

What was measured:
[1] = molecular target: T1, MYC (Homo sapiens, UniProt P01106); experiment: STD NMR, MYC; assay type: binding; details: 975 phosphate analog 100 μM, G5 200 μM
Summary of the method: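 Buffer: 50 mM HEPES, 500 mM NaCl, 10 mM β-mercaptoethanol, 5% glycerol, 30 mM imidazole. Ligand spectra recorded with and without each protein individually.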
Target sequence in this assay (P01106 368-454): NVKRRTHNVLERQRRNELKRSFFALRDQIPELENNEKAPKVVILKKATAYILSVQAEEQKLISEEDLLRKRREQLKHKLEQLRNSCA

[2] = molecular target: HIF-1α (Homo sapiens, UniProt Q16665); experiment: Biotinylated compound pull down, HIF-1α; assay type: binding; details: cell lysates
Summary of the method: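 A biotin-conjugated test compound was used as bait. Nuclear complexes came from exponentially growing PC3 and P493–6 cells, extracted with a nuclear complex co-IP kit. The pull-down ran in low co-IP buffer with NaCl added to a final 150 mM.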

[3] = molecular target: T1, MYC; experiment: Biotinylated compound pull down, MYC; assay type: binding; details: for competition of MYC binding to Biotin-361: PC3 cell lysate, excess competitor
Summary of the method: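 Nuclear extract from PC3 cells prepared with a nuclear co-IP kit in low co-IP buffer at 150 mM NaCl final. Extract pre-cleared on streptavidin beads 1 hr at 4 °C. About 100 μg extract incubated overnight at 4 °C on a rotator with 1 to 10 μM biotinylated test compound, 10 μM D-biotin or DMSO. Recombinant MYC (0.5 μg) run the same way in buffer with 1% BSA, without pre-clearing. Bound MYC detected by Western blot. For competition, lysate pre-treated with competitor before biotin probe (5 μM).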
Target sequence in this assay (P01106 16-454): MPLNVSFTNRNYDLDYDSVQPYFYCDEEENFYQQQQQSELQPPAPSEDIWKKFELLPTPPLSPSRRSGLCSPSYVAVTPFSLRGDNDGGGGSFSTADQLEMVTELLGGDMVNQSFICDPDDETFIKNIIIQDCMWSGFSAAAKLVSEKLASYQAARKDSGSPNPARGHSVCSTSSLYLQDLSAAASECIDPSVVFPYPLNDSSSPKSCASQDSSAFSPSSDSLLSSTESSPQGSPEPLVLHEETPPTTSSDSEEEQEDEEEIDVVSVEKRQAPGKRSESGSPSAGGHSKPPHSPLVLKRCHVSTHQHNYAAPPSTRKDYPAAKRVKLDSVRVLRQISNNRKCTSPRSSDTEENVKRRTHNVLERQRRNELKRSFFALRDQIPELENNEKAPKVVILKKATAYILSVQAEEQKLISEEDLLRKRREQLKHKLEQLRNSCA

[4] = Maximum tolerated dose / acute toxicity in mice; assay type: in vivo; details: p.o., single dose at 50, 100, 250, 500 or 1000 mg/kg
[5] = system: MycCaP tumor allografts; experiment: MycCaP allograft/xenograft mouse model; assay type: in vivo
Summary of the method: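 Male FVB (allograft) or NSG (xenograft) mice, 6–8 weeks, ~25 g, acclimated >4 days. Injected s.c. in flanks with 1 × 10⁶ MycCaP E-box-luciferase cells in 100 μl Matrigel. Tumors followed by caliper ((length × width × width)/2) and by bioluminescent imaging after i.p. substrate injection. Body weight recorded. Tumor tissue assessed by H&E and immunofluorescence for Ki67, MYC pT58 and PD-L1.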

[6] = molecular target: MYC353–439 (Homo sapiens, UniProt P01106); experiment: Fluorescence polarization competition assay against 10074-G5; assay type: binding
[7] = 14-day toxicology in mice; assay type: in vivo, mouse; details: 100 mg/kg daily for 14 days, analyzed one week later
[8] = molecular target: T1, MYC; experiment: Cellular thermal shift assay; assay type: cell-based; details: PC3 cells
Summary of the method: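 PC3 cells (70–80% confluent; also PC3 stably expressing Flag-MYCT58A, puromycin 1.5 μg/ml selected) treated with test compound or DMSO for 30 min. Cells washed, resuspended in PBS with protease/phosphatase inhibitors plus the same compound dose, split into 7–10 aliquots (~1 million cells each), heated 2 min at graded temperatures, then 3 min room temperature. Lysates boiled 5 min at 90 °C; MYC quantified by Western blot densitometry to build melt curves.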
Target sequence in this assay (P01106 16-454): as above

[9] = system: Lewis Lung Carcinoma (LLC1); experiment: LLC1 allograft lung cancer mouse model; assay type: in vivo; details: 100 mg/kg/day
Summary of the method: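 LLC1 cells (1 × 10⁶) in PBS:matrigel 1:1 were injected subcutaneously into the flanks of female C57BL/6 mice, aged 6–8 weeks. Mice were randomised 3 days after inoculation and given test compound i.p. as 50 mg/kg twice daily (100 mg/kg/day). Tumour growth and body weight were followed, n = 7 mice/group, mean ± SEM.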

[10] = Pharmacokinetics of 975 in CD-1 mice; details: male, CD-1, mouse, in vivo, po
[11] = molecular target: GSK3β-mediated MYC pT58 (Homo sapiens, UniProt P01106); experiment: In vitro kinase assay; assay type: biochemical; details: 6 μM
Summary of the method: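 Phosphorylation reactions were run in kinase buffer (25 mM Tris-HCl pH 7.5, 5 mM β-glycerophosphate, 2 mM DTT, 0.1 mM sodium vanadate, 10 mM MgCl₂) at room temperature for 2 hr in total.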

[12] = system: MYC transcriptional activity (E-box-luciferase); experiment: E-box luciferase reporter assay in vitro; assay type: cell-based
Summary of the method: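 MycCaP cells stably carrying either MYC E-box-luciferase reporter or control mCherry-P2A-luciferase vector plated 10000 cells/well. Serial dilution of test compound added the next day; luminescence read by Steady-Glo after 4 hr treatment.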

[13] = system: MV-411 AML xenografts; experiment: MV-411 AML xenograft; assay type: in vivo, mouse
Summary of the method: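 Immunodeficient mice were inoculated with 5×10⁶ MV-411 cells in PBS:matrigel 1:1. They were randomised by tumour volume at ~200 to 500 mm³ and dosed with vehicle, test compound, or test compound plus Ara-C, 5 days a week for 3 weeks. Calipers were read twice weekly and volume was taken as (length × width × width)/2. Body weight was monitored, n = 4 mice/group, mean ± SEM.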

[14] = system: MYC-dependent cancer cells; experiment: Cell viability, MYC-dependent cancer cells; assay type: cell-based; details: prostate cancer cells versus PC12, 5 days
Summary of the method: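 Cells were seeded at 1000 to 5000 per well in 96-well plates, depending on cell type. Viable cells were counted, or MTS absorbance was read at 490 nm, 2 to 7 days after treatment. MycCaP, PC3, LNCaP and P493–6 were grown in RPMI1640, SK-N-BE(2) in F12 and MV411 in IMDM, each with 10% heat-inactivated FBS and 1% penicillin-streptomycin.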

[15] = system: MYC; experiment: Western blot of MYC protein level, stability and phosphorylation in cells; assay type: cell-based, human; details: 8 μM
Summary of the method: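 PC3 cells, or PC3 stably expressing Flag-MYC, Flag-MYCT58A or Flag-MYCS62A (lentiviral, 1.5 μg/ml puromycin selection), were used. For stability, cells were pretreated 3 hr with compound or DMSO, then given cycloheximide and harvested at time points. MYC, pT58, pS62, GSK3β and pGSK3β S9 were detected by western blot over a time course. Band intensities were densitometrically quantified.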

[16] = molecular target: MAX(S) (Homo sapiens, UniProt P61244-2 1-151); experiment: EMSA
[17] = MycCaP allograft, 100 mg/kg/day i.p. for 14 days

HIF-1α, sequence (Q16665 whole entry): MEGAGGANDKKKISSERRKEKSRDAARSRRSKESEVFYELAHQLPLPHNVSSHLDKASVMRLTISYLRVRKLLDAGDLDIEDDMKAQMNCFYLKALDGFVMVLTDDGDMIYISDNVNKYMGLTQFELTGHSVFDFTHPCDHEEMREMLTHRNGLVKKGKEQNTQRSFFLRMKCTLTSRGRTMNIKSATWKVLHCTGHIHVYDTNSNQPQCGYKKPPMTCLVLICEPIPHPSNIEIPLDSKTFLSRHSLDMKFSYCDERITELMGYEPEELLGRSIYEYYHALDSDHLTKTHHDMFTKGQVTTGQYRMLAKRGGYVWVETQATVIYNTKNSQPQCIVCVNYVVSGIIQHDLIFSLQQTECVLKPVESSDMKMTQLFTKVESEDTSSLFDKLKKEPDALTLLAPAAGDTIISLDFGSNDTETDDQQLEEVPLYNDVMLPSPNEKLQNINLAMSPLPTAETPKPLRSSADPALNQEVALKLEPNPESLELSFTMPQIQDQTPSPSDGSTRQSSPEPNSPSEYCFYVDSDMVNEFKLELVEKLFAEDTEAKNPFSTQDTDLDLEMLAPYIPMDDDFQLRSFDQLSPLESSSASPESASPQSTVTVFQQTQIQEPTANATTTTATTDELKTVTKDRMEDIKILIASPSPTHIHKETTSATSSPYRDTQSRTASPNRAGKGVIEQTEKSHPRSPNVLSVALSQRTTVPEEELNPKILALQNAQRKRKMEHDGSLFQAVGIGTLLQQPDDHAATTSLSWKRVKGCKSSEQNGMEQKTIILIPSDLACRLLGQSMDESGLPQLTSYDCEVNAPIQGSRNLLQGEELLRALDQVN
GSK3β-mediated MYC pT58, sequence (P01106 16-454): as the sequence (P01106 16-454) above
MYC353–439, sequence (P01106 368-454): as the sequence (P01106 368-454) above

Molecule: Cn1nc(C(F)(F)F)cc1-c1ccc(OCCNC(=O)CCOCCOCCOCCOCCNC(=O)CCCC[C@@H]2SCC3NC(=O)NC32)c(-c2cc(C(F)(F)F)cc(C(F)(F)F)c2)c1O (stereo partly drawn) [Biotin-975, N-(2-((6-hydroxy-5-(1-methyl-3-(trifluoromethyl)-1H-pyrazol-5-yl)-3’,5’-bis(trifluoromethyl)-[1,1’-biphenyl]-2-yl)oxy)ethyl)-1-(5-((4S)-2-oxohexahydro-1H-thieno[3,4-d]imidazol-4-yl)pentanamido)-3,6,9,12-tetraoxapentadecan-15-amide]
pull down of MYC protein ([3]; 10 μM, PC3 cells): pulled down MYC protein

Molecule: Cn1nc(C(F)(F)F)cc1-c1ccc(OCc2ccc(Cl)cc2)c(-c2ccc(Cl)c(C(F)(F)F)c2)c1O [Compound 975, 4’-chloro-6-((4-chlorobenzyl)oxy)-3-(1-methyl-3-(trifluoromethyl)-1H-pyrazol-5-yl)-3’-(trifluoromethyl)-[1,1’-biphenyl]-2-ol]
well tolerated single dose, acute toxicity [4]: up to 1000 mg/kg | tumor inhibition, FVB versus NSG mice ([5]; 50 mg/kg twice daily, 3 days): more strongly than in immunodeficient NSG mice | pT58 and PD-L1 levels in tumor tissue ([5]; 100 mg/kg/day i.p. for 14 days): increased pT58 and PD-L1 levels | tumor growth, 975 alone ([5]; 100 mg/kg/day, 2 days on/2 days off): slowed tumor growth | tumor infiltration of immune cells ([5]; CD3+ T cells, B220+ B cells, NKp46+ NK cells, 100 mg/kg/day for 14 days): enhanced tumor infiltration of CD3+ T cells | survival [5, 17]: increased survival | tumor growth [5, 17]: significantly inhibited tumor growth | Kd [6]: 2500 nM | gross and histological analysis of organs [7]: no obvious pathologic abnormalities | hematology, blood chemistry, kidney and liver function [7]: normal complete blood count and differential, normal blood chemistry, and normal kidney and liver function | MYC target engagement by CETSA ([8]; 8 μM): confirmed MYC target engagement | body weight [9]: no changes in body weight | tumor growth [9]: inhibited tumor growth | Cmax ([10]; 100 mg/kg): 41500 ng/mL and 74 µM | half-life ([10]; 100 mg/kg): 7 h | Cmax ([10]; 250 mg/kg): 54000 ng/mL and 96 µM | half-life ([10]; 250 mg/kg): 12 h | pT58 levels in in vitro kinase assay [11]: directly increased GSK3β-mediated MYC pT58 | E-box-luciferase versus CMV-luciferase activity in vitro [12]: selectively suppressed E-box-luciferase activity | efficacy as a single agent ([13]; 50 mg/kg/day, 5 days a week): reduced efficacy as a single agent | body weight, combination with Ara-C ([13]; 975 50 mg/kg/day, Ara-C 20 mg/kg/day): no obvious impact on mouse body weight | tumor growth, combination with Ara-C ([13]; 975 50 mg/kg/day, Ara-C 20 mg/kg/day, 5 days a week): synergized with Ara-C | cell viability [14]: inhibited cell viability in a MYC-dependent manner | MYC degradation and phosphorylation on T58 [15]: enhanced MYC degradation and phosphorylation on T58

Molecule: Cn1nc(C(F)(F)F)cc1-c1ccc(OCOP(=O)(O)O)c(-c2cc(C(F)(F)F)cc(C(F)(F)F)c2)c1O [Phosphate-361, ((6-hydroxy-5-(1-methyl-3-(trifluoromethyl)-1H-pyrazol-5-yl)-3’,5’-bis(trifluoromethyl)-[1,1’-biphenyl]-2-yl)oxy)methyl dihydrogen phosphate]
competition of MYC binding to Biotin-361 [3]: competed

B1: HEX E-box oligo (dsDNA)
DNA 1: CACCCGGTCACGTGGCCTACAC
DNA 2: GTGTAGGCCACGTGACCGGGTG
binding result [16]: no binding

Now from value to molecule:

binding to MYC by STD NMR [1]: bound to MYC
Molecule: O=P(O)(O)OCOc1ccc(-c2cc(C(F)(F)F)n[nH]2)c(O)c1-c1ccc(Cl)c(C(F)(F)F)c1 [975 phosphate analog, ((4’-chloro-6-hydroxy-3’-(trifluoromethyl)-5-(3-(trifluoromethyl)-1H-pyrazol-5-yl)-[1,1’-biphenyl]-2-yl)oxy)methyl dihydrogen phosphate]

pull down of HIF-1α [2]: not MAX or another bHLH protein HIF-1α | pull down of recombinant MYC and endogenous MYC ([3]; cell lysates): pulled down
Molecule: Cn1nc(C(F)(F)F)cc1-c1ccc(OCCCNC(=O)CCOCCOCCOCCOCCOCCOCCNC(=O)CCCC[C@@H]2SCC3NC(=O)NC32)c(-c2cc(C(F)(F)F)cc(C(F)(F)F)c2)c1O (stereo partly drawn) [Biotin-361, N-(3-((6-hydroxy-5-(1-methyl-3-(trifluoromethyl)-1H-pyrazol-5-yl)-3’,5’-bis(trifluoromethyl)-[1,1’-biphenyl]-2-yl)oxy)propyl)-1-(5-((4S)-2-oxohexahydro-1H-thieno[3,4-d]imidazol-4-yl)pentanamido)-3,6,9,12,15,18-hexaoxahenicosan-21-amide]

competition of MYC binding to Biotin-361 [3]: competed | thermal stability of MYC protein (CETSA) ([8]; 30 min, 361 4–10 μM, G5 15–60 μM, 360 6 μM): significant thermal destabilization | binding to MYC by STD NMR [1]: confirmed interaction
Molecule: O=[N+]([O-])c1ccc(Nc2ccccc2-c2ccccc2)c2nonc12 [Compound G5, reference compound]
